IC50 data for 16 compounds are collected here from ChEMBL document CHEMBL3046857, “Novel inhibitors of the mitochondrial respiratory chain: oximes and pyrrolines isolated from Penicillium brevicompactum and synthetic analogues” (J Agric Food Chem, 2005).

In assay [1] the target is T1, NADH-ubiquinone oxidoreductase chain 1 (Bos taurus, UniProt P03887). Briefly: Inhibition of Bos taurus (beef) heart NAD1 assessed as NADH oxidase activity. The note with it: for pIC50: read-out: IC50. In a few lines: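 Beef heart submitochondrial particles, diluted to 0.5 mg/mL in 250 mM sucrose/10 mM Tris-HCl pH 7.4 and pre-activated with 300 µM NADH; then diluted to 6 µg/mL in 50 mM potassium phosphate pH 7.4, 1 mM EDTA, 22 °C. Compounds (ethanol stocks) preincubated with particles 5 min on ice. Aerobic oxidation of 75 µM NADH followed at 340 nm; three experiments; IC50.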

Assay [2] has as its target T1, NADH-ubiquinone oxidoreductase chain 1. Briefly: Inhibition of Bos taurus (beef) heart NAD1 assessed as NADH-ubiquinone oxidoreductase activity. A digest of the protocol: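 Complex I specific activity in NADH-activated beef heart submitochondrial particles (6 µg/mL; 50 mM potassium phosphate pH 7.4, 1 mM EDTA, 22 °C). Compound preincubated 5 min on ice. 75 µM NADH with 30 µM decylubiquinone as acceptor, plus 2 µM antimycin and 2 mM KCN to block downstream steps. NADH oxidation rate read at 340 nm; three assays; IC50.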

pIC50: −log10 of the molar value.

T1 sequence (P03887 whole entry): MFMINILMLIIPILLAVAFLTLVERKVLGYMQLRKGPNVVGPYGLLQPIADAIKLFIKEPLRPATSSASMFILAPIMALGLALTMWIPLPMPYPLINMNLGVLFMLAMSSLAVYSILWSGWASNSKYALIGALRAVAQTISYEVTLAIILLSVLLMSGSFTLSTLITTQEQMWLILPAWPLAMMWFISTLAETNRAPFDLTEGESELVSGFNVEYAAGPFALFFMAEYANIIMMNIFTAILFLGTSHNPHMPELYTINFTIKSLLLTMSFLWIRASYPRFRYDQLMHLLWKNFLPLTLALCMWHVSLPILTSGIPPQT

The term pIC50 denotes the IC50 on a negative log10 scale, so that one unit is a factor of ten. Consider `CCCCCCCCC(=O)CC(=O)c1ccc[nH]1`, for which the pIC50 was 5.07 in assay [1] and 4.84 in assay [2]. `CC(C(=O)c1ccccc1)C(=O)c1ccc[nH]1` (stereo not drawn): the pIC50 in assay [1] is 3.67. On to `CCC(=O)C(C)C(=O)c1ccc[nH]1` (stereo not drawn), for which the IC50 result in assay [1] is listed as “Not Active”.

`CCC(=O)CC(=O)c1ccc[nH]1`: in assay [1], the IC50 entry is on record as “Not Active”.

On to `CC1=C(C(C)c2cccc(Oc3ccccc3)c2)OC2/C(=N/O)CCN2C1=O` (stereo not drawn), for which the pIC50 is 6.04 in assay [1] and 5.46 in assay [2]. Consider `CCCCCCCC1=C(C)C(=O)N2CC/C(=N\O)C2O1` (stereo not drawn), for which the pIC50 is 6.57 in assay [1] and 5.82 in assay [2]. For the compound `C/C=C/CCCCC1=C(C)C(=O)N2CC/C(=N\O)C2O1` (stereo not drawn), the IC50 result in assay [1] is “Not Active”.

Regarding `CC(C(=O)N1C=CCC1)c1cccc(Oc2ccccc2)c1` (stereo not drawn), in assay [1], the pIC50 was 5.17. Take `CCCCCCCC(=O)C(C)C(=O)N1C=CCC1` (stereo not drawn): in assay [1], the pIC50 is 5.34. Turning to `C/C=C/CCCCC(=O)C(C)C(=O)N1C=CCC1` (stereo not drawn), the IC50 entry in assay [1] was “Not Active”. `CC1=C(C(C)c2cccc(Oc3ccccc3)c2)OC2C(O)CCN2C1=O` (single isomer, unassigned; diastereomer 1): the pIC50 is 5.26 in assay [1] and 4.84 in assay [2]. For the compound `CC(C(=O)C(C)c1cccc(Oc2ccccc2)c1)C(=O)N1C=CCC1` (single isomer, unassigned; diastereomer 1), the pIC50 in assay [1] is 5.41; in assay [2], 5.18. As to `CC(C(=O)C(C)c1cccc(Oc2ccccc2)c1)C(=O)N1CC[C@H](O)C1` (single isomer, unassigned; diastereomer 1), the pIC50 in assay [1] is 4.38.

On to `CC1=C(C(C)c2cccc(Oc3ccccc3)c2)OC2C(O)CCN2C1=O` (single isomer, unassigned; diastereomer 2), for which the pIC50 in assay [1] is 5.50; in assay [2] it was 4.92. Regarding `CC(C(=O)C(C)c1cccc(Oc2ccccc2)c1)C(=O)N1C=CCC1` (single isomer, unassigned; diastereomer 2), the pIC50 in assay [1] was 5.36; in assay [2], 4.78. Take `CC(C(=O)C(C)c1cccc(Oc2ccccc2)c1)C(=O)N1CC[C@H](O)C1` (single isomer, unassigned; diastereomer 2): the pIC50 in assay [1] is 4.44.
